Data: ChEMBL document CHEMBL1949585, “Design, synthesis and evaluation of telomerase inhibitory, hTERT repressing, and anti-proliferation activities of symmetrical 1,8-disubstituted amidoanthraquinones” (Eur J Med Chem, 2012)
Activity calls are given as the source filed them. The calls are words filed in the database; no cut-off is given here.

Tests used:
H1299 [1] = experiment: Inhibition of human telomerase in H1299 cell lysate at 10 uM by PCR-based telomeric repeat amplification protocol assay; assay type: cell-free
Outline: (§1)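 TRAP assay on telomerase-active H1299 cell extracts, with RNase A-treated extract as the negative control. Compound was preincubated with extract for 5 min at room temperature before the telomerase extension and PCR amplification. The initial screen used 10 µM, and IC50 came from a dose series.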

[2] = Cytotoxicity against human H1299 cells assessed as cell growth at 10 uM after 48 hrs by MTT assay; assay type: functional; details: NCI-H1299, 48 h, read-out: Activity
Outline: (§2)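 H1299 non-small lung cancer cells were grown in RPMI 1640 with 10% FBS and penicillin/streptomycin at 37 °C in 5% CO2. About 2×10³ cells were seeded per well and held 24 h, then washed with PBS and given fresh medium. Compound, freshly dissolved in DMSO and diluted in complete medium, was added for 48 h. MTT was read at 550 nm after SDS/DMF lysis at 37 °C for 16 h. Values are from three experiments, untreated = 100%, ±SD.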

[3] = Cytotoxicity against human H1299 cells assessed as cell growth at 1 uM after 48 hrs by MTT assay; assay type: functional; details: NCI-H1299, 48 h, read-out: Activity; outline: as §2
[4] = Inhibition of human TERT expression in H1299 cells at 1 uM after 24 hrs by secreted alkaline phosphatase reporter gene assay relative to control; values are per cent of control; details: NCI-H1299
[5] = Cytotoxicity against human H1299 cells assessed as cell growth at 100 uM after 48 hrs by MTT assay; assay type: functional; details: NCI-H1299, 48 h, read-out: Activity; outline: as §2
[6] = (§3) Inhibition of human telomerase in H1299 cell lysate compound incubated for 5 mins prior to telomerase extension by PCR-based telomeric repeat amplification protocol assay; assay type: cell-free; outline: as §1
H1299 [7] = experiment: as §3; assay type: cell-free; outline: as §1
[8] = Inhibition of human TERT expression in H1299 cells at 10 uM after 24 hrs by secreted alkaline phosphatase reporter gene assay relative to control; values are per cent of control; details: NCI-H1299
[9] = Inhibition of human TERT expression in H1299 cells at 100 uM after 24 hrs by secreted alkaline phosphatase reporter gene assay relative to control; values are per cent of control; details: NCI-H1299
H1299 [10] = experiment: Inhibition of human telomerase in H1299 cell lysate compound incubated post-telomerase extension by PCR-based telomeric repeat amplification protocol assay; assay type: cell-free
Outline: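 Modified TRAP assay (TRAP-M) to test for interference with Taq polymerase. Compound was added to H1299 extract reactions right after the telomerase extension step and before PCR amplification.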

IC50 [6] | Compound | inhibition (H1299 [1]) | growth at 10 µM [2] | growth at 1 µM [3] | level, % of control [4] | growth at 100 µM [5] | inhibition (H1299 [7]) | level, % of control [8] | level, % of control [9] | inhibition (H1299 [10])
6 µM | CN(C)CCCCNCCC(=O)Nc1cccc2c1C(=O)c1c(NC(=O)CCNCCCCN(C)C)cccc1C2=O | Active | 74% | 98% | 121% | 7% | Dose-dependent effect | 97% | 4% | Dose-dependent effect
 | CC(C)CNCC(=O)Nc1cccc2c1C(=O)c1c(NC(=O)CNCC(C)C)cccc1C2=O |  | 44% | 53% | 110% | 28% |  | 86% | 77% | 
 | CN(C)CCCNCCC(=O)Nc1cccc2c1C(=O)c1c(NC(=O)CCNCCCN(C)C)cccc1C2=O |  | 105% | 122% | 95% | 21% |  | 95% | 20% | 
 | CC(C)CNCCC(=O)Nc1cccc2c1C(=O)c1c(NC(=O)CCNCC(C)C)cccc1C2=O |  | 4% | 73% | 96% | 0% |  | 29% | 0% | 
 | CCCN(CCC)CC(=O)Nc1cccc2c1C(=O)c1c(NC(=O)CN(CCC)CCC)cccc1C2=O |  | 76% | 90% | 105% | 66% |  | 101% | 94% | 
 | CN(C)CCC(=O)Nc1cccc2c1C(=O)c1c(NC(=O)CCN(C)C)cccc1C2=O |  | 24% | 93% | 87% | 11% |  | 20% | 0% | 
 | COC(=O)[C@@H](NCC(=O)Nc1cccc2c1C(=O)c1c(NC(=O)CN[C@H](C(=O)OC)C(C)C)cccc1C2=O)C(C)C |  | 90% | 99% | 100% | 86% |  | 49% | 0% | 
 | CCN(C)CCC(=O)Nc1cccc2c1C(=O)c1c(NC(=O)CCN(C)CC)cccc1C2=O |  | 23% | 96% | 110% | 12% |  | 19% | 0% | 
 | COC(=O)[C@H](NCC(=O)Nc1cccc2c1C(=O)c1c(NC(=O)CN[C@@H](C(=O)OC)C(C)C)cccc1C2=O)C(C)C |  | 80% | 88% | 91% | 58% |  | 95% | 45% | 
 | CCNCC(=O)Nc1cccc2c1C(=O)c1c(NC(=O)CNCC)cccc1C2=O |  | 87% | 106% | 103% | 17% |  | 92% | 2% | 
 | CC(C)(C)OC(=O)NCCNCCC(=O)Nc1cccc2c1C(=O)c1c(NC(=O)CCNCCNC(=O)OC(C)(C)C)cccc1C2=O |  | 78% | 82% | 100% | 11% |  | 84% | 33% | 
 | O=C(CCNCc1cc(F)cc(F)c1)Nc1cccc2c1C(=O)c1c(NC(=O)CCNCc3cc(F)cc(F)c3)cccc1C2=O |  | 87% | 93% | 98% | 6% |  | 100% | 3% | 
 | CN(C)CC(=O)Nc1cccc2c1C(=O)c1c(NC(=O)CN(C)C)cccc1C2=O |  | 61% | 72% | 93% | 57% |  | 96% | 84% | 
 | CCCN(CCC)CCC(=O)Nc1cccc2c1C(=O)c1c(NC(=O)CCN(CCC)CCC)cccc1C2=O |  | 99% | 94% | 100% | 22% |  | 100% | 4% | 
 | COC(=O)[C@H](C)NCC(=O)Nc1cccc2c1C(=O)c1c(NC(=O)CN[C@@H](C)C(=O)OC)cccc1C2=O |  | 104% | 98% | 99% | 96% |  | 93% | 67% | 
